# mABHD4 FP – inhibitors of mouse ABHD4. purified mABHD4, FP-Rh probe fluorescence polarization. actives 0.54% (n = 370,000). AID 720543. inhibition, % at 8.92 µM. Q8VD66;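 active = inhibition exceeding the mean over every tested compound plus 3 SD, cut at about 30% in these data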;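 also: 0% = plate median of compound wells and 100% = S159A mutant with DMSO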
#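 Material: mouse ABHD4 enzyme, wild type; Benchmarks: S159A mutant high control, sample median low control; Buffer or medium: HEPES pH 7.0, NaCl, Pluronic buffer; Signal: fluorescence polarization; Read-out: percent inhibition of probe binding, normalized to plate controls; Timing: pre-incubation 45 min, probe exposure 60 min, at 25 °C; Dosing: 8.92 µM, single dose.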
# TDP2 absorb – TDP2 (human) inhibition, absorbance primary screen | inhibition, % at 12.8 µM | recombinant TDP2, T5PNP hydrolysis, p-nitrophenol absorbance 415 nm | AID 720702 | actives 0.34% (n = 370,000);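 active = inhibition above the mean of all tested compounds plus 3 SD, set per campaign, cut at about 25% in these data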;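 also: 0% = DMSO with enzyme and 100% = buffer with substrate but no TDP2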
#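 Incubation: 2 h at 37 °C; Test system: recombinant human TDP2; Quantity: enzyme 120 nM; Read-out basis: percent inhibition; Medium: 50 mM Tris-HCl pH 7.5 with Mg2+, KCl, DTT, BSA; Repeats: single replicate; Compound: 12.8 µM single point, 1% DMSO; Signal: epi absorbance; Reagent: 5 mM T5PNP chromogenic substrate; Benchmarks: no-enzyme high, DMSO-plus-enzyme low.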
# PAD4 FP inh – PAD4 (human) enzyme inhibition | Q9UM07 | recombinant PAD4, RCA probe fluorescence polarization | inhibition, % at 6.36 µM | actives 0.41% (n = 330,000);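 active = percent inhibition above a cutoff equal to the mean of all tested compounds plus 3 SD, cut at about 15% in these data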;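 also: 0% = PAD4 with RCA probe and DMSO and 100% = probe without PAD4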
# HTRA1 inh – blocks human HTRA1 serine peptidase; recombinant HTRA1, FP-rhodamine activity-based probe, fluorescence polarization; Q92743; actives 0.5% (n = 340,000); inhibition, % at 5.96 µM; in the data active = inhibition above about 36%;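 also: 0% = enzyme with DMSO and 100% = wells lacking enzyme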
# SIAE primary – blocks human sialic acid acetylesterase. Q9HAT2. SIAE FP-Rh probe binding, fluorescence polarization. inhibition, % at 9.66 µM. actives 0.69% (n = 370,000);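 active = inhibition above a cutoff: mean of compounds within the control limits plus 3 SD of those, cut at about 17% in these data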;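 also: 0% = plate median of compound wells and 100% = probe without SIAE protein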
# TCR-CD3 inh – inhibitors of human TCR-CD3 interaction | TAMRA-labeled TCR probe fluorescence, biochemical | inhibition, % at 9.4 µM | actives 0.37% (n = 360,000); in the data active = inhibition above about 19%;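 also: recombinant mutant TCR 2C K166C tagged with TAMRA read by polarization; 0% = receptor in buffer alone and 100% = receptor with positive control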
# SIAE inh conf – human SIAE inhibition, confirmation | actives 13% (n = 2,300) | SIAE FP-Rh activity-based probe, fluorescence polarization | AID 1117263 | shares compounds with SIAE primary | inhibition, % at 9.66 µM;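 active = mean inhibition of the replicates above the hit cutoff set in the primary screen, cut at about 17% in these data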;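 also: 0% = SIAE with DMSO and probe and 100% = probe without SIAE; inhibitors lower polarization as more probe stays unbound to SIAE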
# Numbers without * were called inactive; nt = no result given. Compounds with a hit are over-represented: about 2% of the library has one in this group of screens.
SMILES,mABHD4 FP,TDP2 absorb,PAD4 FP inh,HTRA1 inh,SIAE primary,TCR-CD3 inh,SIAE inh conf
CCCC[C@H]1C2CC(OC(=O)Nc3ccccc3)C(C2)[C@H]2CCCCN21 (some centres undefined),-5,11,nt,nt,1,nt,nt
Cc1cc(S(=O)(=O)NC(=O)[C@H]2O[C@@H](n3cnc4c(N)ncnc43)[C@H](O)[C@@H]2O)ccc1Br,10,8,nt,nt,47*,-1,51*
CC(C)(C)c1ccc(C(=O)NNc2ccc(F)cc2F)cc1,-14,-9,-5,-1,22*,-1,-4
NC(=O)c1ccc(NCCc2ccccc2)c([N+](=O)[O-])c1,3,3,-2,-8,-5,8,nt
CCN(CC(=O)Nc1ccc(S(=O)(=O)N2CCCC2)cc1)Cc1ccccc1,2,-11,2,-10,-8,8,nt
CCc1cc(/C(Cc2cscn2)=N\O)c(O)cc1O,4,0,3,9,14,-2,nt
Cc1[nH]c2ccccc2c1/C=N/NC(=S)NCc1ccccc1,19,7,6,24,22*,-3,19*
Cc1noc(C(=O)Nc2cccnc2)c1Cl,3,1,-5,8,17*,-5,-2
Cc1ccc(NC(=O)COC(=O)CCc2ccccc2)c(Cl)c1,5,-13,-2,-6,22*,-2,2
O=C(COC(=O)c1cc(S(=O)(=O)N2CCOCC2)c(Cl)cc1Cl)c1ccc[nH]1,2,3,5,5,-12,2,nt
Cc1nnsc1C(=O)N/N=C/c1ccccc1,3,3,-6,-1,3,4,nt
CCCCn1c(N)c(N(CC(C)C)C(=O)c2ccco2)c(=O)[nH]c1=O,7,3,0,-2,-10,4,nt
NC(=O)c1ncn([C@@H]2O[C@H](C(=O)Nc3ccc(C(=O)N4CCCCC4)cc3)[C@@H](O)[C@H]2O)n1,-2,-1,nt,nt,18*,-6,18*
CC(=O)OC(C(=O)NC1CCCCC1)c1ccccc1F (centres undefined),0,-9,2,-3,18*,6,-4
NC(=O)c1ccc(N=Nc2c(O)c3ccccc3[nH]c2=O)cc1,nt,nt,-5,nt,nt,nt,nt
O=C(CSc1nnc2ccccn12)NC(=O)c1ccccc1,-1,3,-4,3,17*,7,0
CCCS(=O)(=O)NC(=O)C1(C)CCN(C(=O)CSc2ccccc2)C1 (centres undefined),5,-8,nt,nt,20*,-5,0
COc1cc(NCCCCC(C)N)c2nccc(C)c2c1 (centres undefined),19,9,nt,15,9,4,nt
COc1ccc(Cn2ccnc2CO)cc1[N+](=O)[O-],-2,-5,-2,0,19*,4,3
CCc1ccccc1NCC(=O)Nc1ccc(Cl)c(C(F)(F)F)c1,-16,-20,6,5,27*,0,11
Cc1ccc(C)c(NC(=O)c2ccc(OCc3c(C)noc3C)cc2)c1,0,0,-3,-2,3,0,nt
O=C(CS(=O)CC(=O)Nc1ccccc1-c1ccccc1)Nc1ccc(F)cc1 (centres undefined),-10,7,1,4,-3,1,nt
O=C(CCCn1c(=O)c2sccc2n(CC(=O)NCc2ccco2)c1=O)NCc1ccco1,-4,8,1,11,0,4,nt
O=C(C[n+]1ccccc1)N/N=C/c1cc(Br)cc(Br)c1O,nt,nt,-5,6,nt,nt,nt
CCOC(=O)c1sc(=S)[nH]c1C,2,1,nt,2,18*,-4,7
C=CCn1c(CNC(=O)c2cccs2)nnc1SCC(=O)Nc1ccc(C(=O)O)cc1,-6,-7,2,4,8,-5,nt
Cc1nc2c(o1)CCc1ccccc1C2O (centres undefined),6,2,-7,6,41*,2,4

# Screening results deposited in PubChem BioAssay by The Scripps Research Institute Molecular Screening Center.
